# Bioassay records (PubChem BioAssay)
# rCAG RNA binder: binders of r(CAG) RNA repeats, primary screen, biochemical, fluorescence; r(CAG) RNA repeat, TO-PRO-1 dye displacement fluorescence; inhibition, % at 3 µM; 370,000 compounds, 1.3% hits;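 active = inhibition above the plate cutoff, the mean of all test compounds on that plate plus 3 SD, cut at about 35% in these data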;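 note: higher means more dye released from RNA so lower well fluorescence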
# ARFGAP1 inh: inhibitors of rat ARFGAP1 GAP activity, primary screen, biochemical, fluorescence polarization, GDP tracer. Arfgap1-stimulated ARF1 GTP hydrolysis, GDP FP detection. inhibition, % at 16.5 µM. 360,000 compounds, 0.26% hits;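 active = inhibition above a per-plate limit, mean inhibition of low control wells plus 3 SD, cut at about 25% in these data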
# Target sequence (Q62848 1-136 limits assumed): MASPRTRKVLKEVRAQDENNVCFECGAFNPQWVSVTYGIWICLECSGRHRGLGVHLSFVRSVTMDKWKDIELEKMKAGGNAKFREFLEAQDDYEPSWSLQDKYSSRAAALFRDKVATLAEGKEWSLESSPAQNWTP
#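 Material: truncated rat Arfgap1 GAP domain; Incubation: compound-enzyme preincubation 20 min, reaction 120 min, detection 60 min, 25 °C; Read-out: percent inhibition of Arfgap1-stimulated GTP hydrolysis; Technique: FP, GDP Alexa 633 tracer displaced from anti-GDP antibody, 620/688 nm; Controls: No-Arfgap1 wells (100%) versus DMSO full-reaction wells (0%); Replication: single well per compound.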
# ASAP1 inh: inhibitors of human ASAP1 ArfGAP activity, primary screen, biochemical, fluorescence polarization. Arf-GAP with SH3 domain, ANK repeat and PH domain-containing protein 1 (Homo sapiens), …. 360,000 compounds, 0.19% hits. ASAP1-stimulated ARF1 GTP hydrolysis, GDP FP detection. inhibition, % at 16.5 µM. AID 624377, 2012; in the data active = inhibition above about 25%
# Target sequence (Q9ULH1 325-724 limits assumed): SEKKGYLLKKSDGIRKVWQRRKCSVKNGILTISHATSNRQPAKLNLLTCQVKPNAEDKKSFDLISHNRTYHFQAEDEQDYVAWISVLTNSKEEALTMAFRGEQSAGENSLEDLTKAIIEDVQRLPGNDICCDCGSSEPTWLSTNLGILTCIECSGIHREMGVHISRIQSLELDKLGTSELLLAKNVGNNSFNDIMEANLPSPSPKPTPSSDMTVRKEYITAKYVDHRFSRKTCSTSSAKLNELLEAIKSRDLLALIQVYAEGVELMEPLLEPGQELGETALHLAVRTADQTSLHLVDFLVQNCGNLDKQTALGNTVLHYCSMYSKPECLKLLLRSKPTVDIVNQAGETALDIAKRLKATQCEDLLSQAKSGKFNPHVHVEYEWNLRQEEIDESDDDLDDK
# NadD block: inhibitors of S. aureus NadD, primary screen, biochemical, colorimetric, uHTS; inhibition, % at 20 µM; 360,000 compounds, 0.78% hits; AID 602399, 2012; purified NadD enzyme, colorimetric absorbance read-out; Nicotinate-nucleotide adenylyltransferase NadD (Staphylococcus aureus N315); in the data active = inhibition above about 26%
# rCAG bind conf: small molecules binding CAG repeat RNA – biochemical, fluorescence, confirmation | shares compounds with rCAG RNA binder | r(CAG) RNA repeat, TO-PRO-1 dye displacement fluorescence | inhibition, % at 3 µM | 4,300 compounds, 70% hits | AID 652065, 2013;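 active = inhibition above a per-plate cutoff, the mean inhibition of sample wells plus 3 SD, cut at about 35% in these data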;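 note: loss of TO-PRO-1 fluorescence as compound displaces dye from 1x1 AA loop RNA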
# dCAG dye counter: displacement of TO-PRO-1 from CAG DNA duplex, counter-screen for rCAG RNA repeat binder project, biochemical, fluorescence, TO-PRO-1 dye, d(CAG) DNA oligo; shares compounds with rCAG RNA binder; d(CAG) DNA oligo TO-PRO-1 dye displacement; inhibition, % at 3 µM; 4,300 compounds, 94% hits; AID 652068, 2013;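 active = inhibition above its plate's cutoff, the mean test-well inhibition plus 3 SD, cut at about 4.8% in these data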;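 note: hits displace the dye from DNA and so lower well fluorescence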
# A number is an active result; . = inactive; / = no result given. Shown are actives, neighbours in structure and some others; about 2.2% of the full set was active somewhere.
SMILES,rCAG RNA binder,ARFGAP1 inh,ASAP1 inh,NadD block,rCAG bind conf,dCAG dye counter
O=C(N/N=C/c1ccccc1O)NC12CC3CC(CC(C3)C1)C2,.,.,.,.,/,/
CC1(C(=O)NS(=O)(=O)c2cccc(F)c2)CCN1C(=O)Cc1ccc(-c2ccccc2)cc1 (stereo not drawn),51,.,.,.,50,15
COc1ccc(S[C@]2(C(=O)N3CCN(c4ncccn4)CC3)CC(=O)N[C@@H]2c2ccc(OC)cc2)cc1,.,/,/,/,/,/
COC(=O)C1CN(Cc2ccccc2)CCS(=O)(=O)N1Cc1ccc(C)cc1 (stereo not drawn),.,/,/,/,/,/
COc1ccccc1NS(=O)(=O)c1cccc(C(=O)NN)c1,.,.,.,.,/,/
c1coc(-c2nc3c([nH]2)CCc2nonc2-3)c1,41.9,.,.,.,.,.
COP(=O)(O)C(C)NC(=O)OCc1ccccc1 (stereo not drawn),.,/,/,/,/,/
O=C(c1ccco1)N1N=C(c2cccs2)CC1c1cc([N+](=O)[O-])ccc1O (stereo not drawn),54,.,.,.,35,13
CC1CCCN(C(=O)c2cccc(S(=O)(=O)Nc3cc(C(F)(F)F)ccc3Cl)c2)C1 (stereo not drawn),62,.,.,.,60,27
O=C(Nc1cccc(S(=O)(=O)Nc2ccc(Cl)cc2)c1)c1cc2c(s1)CCCC2,43,.,.,.,.,17
O=C(O)COc1ccc(/C=C2/SC(=S)N(Cc3ccccc3)C2=O)cc1,76,.,.,.,85,52
CCOC(=O)CSc1nc2c(sc(=S)n2-c2ccccc2)c(=O)n1-c1ccc(OC)cc1OC,.,.,.,.,/,/
COc1cc([N+](=O)[O-])cc(/C=N/NC(=O)C(O)(c2ccccc2)c2ccccc2)c1O,38,.,.,.,.,13
CCN(c1ccccc1C)S(=O)(=O)c1nnc(NC(=O)c2ccco2)s1,41,.,.,.,.,6.9
O=C(Nc1c(C(=O)Nc2ccccc2)cnn1-c1ccccc1)c1ccco1,.,.,.,.,/,/
CC1=NN(c2ccccc2C(=O)O)C(=O)C1N=Nc1ccccc1 (stereo not drawn),44,.,.,.,40,10
CN1C=CC(C(C(N)=O)c2ccccc2)c2ccccc21 (stereo not drawn),.,.,.,.,/,/
Fc1ccc(-c2n[nH]c(=S)n2N=Cc2ccc(-c3ccccc3)cc2)cc1,44,/,/,/,40,16
CCN(CC)c1ccc(C=Nn2c(-c3ccc(F)cc3)n[nH]c2=S)c(O)c1,64.3,/,/,/,52.0,15.7
CCOc1ccc(C(=O)OCC(=O)NCCCc2ccccc2)cc1,.,.,.,.,/,/
CC(=O)CC[C@@H]1CC[C@]2(CCCN(C(=O)C(C)(C)C)C2)O1,.,/,/,/,/,/
Cc1ccc(S(=O)(=O)N2[C@@H](c3ccc(Br)cc3)C(C(=O)O)=CC[C@H]2c2cccs2)cc1,74,.,.,.,66,29
NS(=O)(=O)c1ccc(N/N=C/c2ccccc2C(=O)O)c([N+](=O)[O-])c1,.,.,.,.,/,/
Cc1ccc(NC(=O)COc2ccccc2C(=O)NCc2ccccc2)cc1,.,.,.,.,/,/
COc1cc(/C=N/Nc2ccc(Cl)c(C(=O)O)c2)ccc1OC(=O)c1ccccc1F,66,.,.,.,80,47
SMILES,rCAG RNA binder,ARFGAP1 inh,ASAP1 inh,NadD block,rCAG bind conf,dCAG dye counter
C(#Cc1ccccc1)C[N+]1(CC#Cc2ccccc2)CCCC1,.,.,.,.,/,/
Cc1ccc2nc(-c3cccc(Br)c3)c(Cc3ccsc3)n2c1,.,.,.,/,/,/
CCN1CCN(CCCNC(=O)c2ccc(CS(=O)c3ccc(Br)cc3)o2)CC1 (stereo not drawn),.,.,.,.,/,/
CCOc1cc(/C=C2\C(=N)N3N=C(S(C)(=O)=O)SC3=NC2=O)ccc1OCCOc1cccc(OC)c1,49,.,.,31,92,73
CN(c1ccccc1)S(=O)(=O)c1cccc(NS(=O)(=O)c2cccc(C(=O)O)c2)c1,.,.,.,.,/,/
Cn1cc(-c2coc3c(C(=O)Nc4ccccc4)cccc23)cn1,.,.,.,.,/,/
Cc1ccc(/C=C2\SC(=S)N(C(Cc3ccccc3)C(=O)O)C2=O)cc1 (stereo not drawn),42,.,.,.,80,37
COc1cc(NS(=O)(=O)c2ccc(NC(=O)COc3ccccc3C)cc2)nc(OC)n1,45,.,.,.,.,13
CCCCN1Cc2c(nc3cc(-c4ccco4)[nH]n3c2=O)C1=O,66,.,.,.,.,.
COC(=O)c1[nH]c2ccc(Cl)cc2c1NC(=O)c1ccccc1[N+](=O)[O-],.,.,.,.,/,/
Cc1ccc(C)c(/C=C/C(=O)c2ccccc(=O)c2O)c1,39,.,.,.,.,10
CCCc1cc(=O)[nH]c(SCC(=O)Nc2nc(-c3ccccc3)cs2)n1,45,.,.,.,56,19
COc1ccc(CNCC#Cc2cccnc2)c(OC)c1,.,/,/,/,/,/
Cc1ccc(NC(=O)C2CCN(S(=O)(=O)c3cccnc3)CC2)cc1C,.,.,.,.,/,/
COc1ccc(/C=N/NC(=O)CCSc2nc3ccccc3s2)cc1OC,.,.,.,.,/,/
COc1cc(NS(=O)(=O)c2ccc(NC(=S)NC(=O)/C=C/c3ccco3)cc2)ncn1,56.7,.,.,.,47.9,15.9
O=C(NCc1ccc(F)cc1)c1cc(C2CCCN(C(=O)c3ccc4ccccc4c3)C2)on1 (stereo not drawn),.,.,.,.,/,/
O=C(Nc1ccc(OC(F)(F)F)cc1)Nc1nc2ncccn2c1-c1ccc(C(F)(F)F)cc1,.,/,/,/,/,/
COc1ccc(-c2cc(-c3nnc(SCC(=O)Nc4nccs4)n3N)[nH]n2)cc1,.,/,/,/,/,/
CCN(c1cc(C)cc(C)c1)S(=O)(=O)c1nnc(NC(=O)c2ccco2)s1,39,.,.,.,38,10
CC(C)(C)NC(=O)C(c1ccc(C#N)cc1)n1c(=O)c(-c2ccccc2)nc2ccccc21 (stereo not drawn),.,.,.,/,/,/
CCCCc1cc(=O)oc2c(C)c(OCC(=O)N3CCC(C(=O)O)(c4ccccc4)CC3)ccc12,40,.,.,.,52,13
CN(C)c1ccc(C(C(=O)NC2CCCCC2)N(Cc2ccco2)C(=O)c2snc(C(N)=O)c2N)cc1 (stereo not drawn),.,.,.,.,/,/
